MrgX1 PAM: human MrgX1 positive allosteric modulation, primary screen | 0.63% of 310,000 active | AID 588675 | MrgX1-HEK293, Fluo-4 calcium flux, FDSS; stronger effect = higher value | B-score at 10 µM | Q96LB2;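 active = plate-corrected calcium response at least 3 library SD above typical, normal starting fluorescence, not activating the receptor alone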;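 note: compound read alongside a low EC10 to EC30 dose of BAM8-22 agonist; peak minus trough fluorescence over baseline measured at the second addition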
Target sequence (Q96LB2 whole entry, looked up): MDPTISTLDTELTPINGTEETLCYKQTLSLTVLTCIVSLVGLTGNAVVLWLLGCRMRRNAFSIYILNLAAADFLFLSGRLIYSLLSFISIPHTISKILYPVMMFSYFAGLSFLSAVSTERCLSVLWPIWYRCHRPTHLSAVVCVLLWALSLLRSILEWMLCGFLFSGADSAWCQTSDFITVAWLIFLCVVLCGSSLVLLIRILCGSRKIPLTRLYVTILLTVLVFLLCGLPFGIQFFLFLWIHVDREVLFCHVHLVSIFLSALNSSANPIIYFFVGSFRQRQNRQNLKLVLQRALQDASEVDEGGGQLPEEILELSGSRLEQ
RGS4 pot: RGS4 potentiation or activation; AID 463111; B-score at 10 µM; 0.92% of 310,000 active; HEK293 M3R/inducible RGS4, carbachol calcium flux Fluo4; stronger effect = lower value;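 active = B-score of the integrated calcium signal more than 4 SD below the library mean, with starting fluorescence not abnormally high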;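 note: negative B-score means reduced calcium response which marks RGS4 activation or potentiation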
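test system = HEK293 cells with stable M3R and inducible RGS4 | schedule = recording 10 s baseline at 1 Hz, 100 s post-agonist | technique = Fluo4-AM (2 µM) calcium-flux fluorescence, kinetic read | measure = Agonist-evoked peak-minus-minimum fluorescence over baseline, integrated ratio, B score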
RGS4 inh: human RGS4 inhibition. AID 463165. HEK293 M3R/RGS4 inducible, Fluo-4 calcium flux; stronger effect = higher value; triggered by carbachol at its EC20. B-score at 10 µM. P49798. 0.45% of 310,000 active;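 active = B-score, a plate-corrected calcium signal, over three deviations above library mean, with baseline fluorescence within five deviations of library mean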;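 note: RGS4 expression induced by doxycycline in cells with stable M3 receptor; B-score is computed from the integrated fluorescence ratio over baseline after carbachol; higher B-score means a larger calcium signal and so more RGS4 inhibition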
Lipid droplet: modulators of hepatic lipid droplet formation; AML12 mouse hepatocytes, oleate lipid droplets, BODIPY imaging; inhibition, % at 6.5 µM; 0.4% of 240,000 active;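 active = lipid droplet intensity inhibited by at least 50%, with more than 500 cells counted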
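Test system: AML12 hepatocytes (mouse); reagent: oleate loading, 100 µM; dosing: one dose, 6.5 µM compound; incubation: overnight exposure; signal: fluorescence imaging, 20x objective, two fields per well; read-out basis: % inhibition of corrected integrated BODIPY droplet signal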
MrgX1 antagonist: antagonists of human MrgX1 receptor; B-score at 10 µM; 1.3% of 310,000 active; MRGX1-HEK293 calcium flux, Fluo-4, BAM8-22 antagonism; stronger effect = lower value; Q96LB2;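 active = calcium-response B-score plate-corrected more than 3 library SD below zero, starting fluorescence within 5 deviations, no agonist response on first addition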;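 note: peak minus trough fluorescence over baseline after final BAM8-22 challenge near maximal dose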
MrgX1 ag: human MrgX1 receptor agonism, primary screen. 0.44% of 310,000 active. AID 588627. MrgX1-HEK293 cells, Fluo-4 calcium fluorescence, agonist mode; stronger effect = higher value. B-score at 10 µM. Q96LB2;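 active = calcium response B-score plate-corrected fluorescence ratio at least 3 library SD, with starting fluorescence B-score inside 5 SD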
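Test system: HEK293 cells stably expressing human MrgX1 receptor; amount: 15,000 cells per well; doses: compound delivered in addition one of three; times: overnight plating before 1 h dye loading; detection: Fluo-4 NW calcium-flux fluorescence, kinetic read; read-out basis: B-scored fluorescence response ratio; controls: positive and negative controls per plate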
Starred values were filed as active, the others as inactive; i = inactive; . = no result shown. Compounds with a hit are over-represented: about 3.8% of the library has one in this group of screens.

SMILES	MrgX1 PAM	RGS4 pot	RGS4 inh	Lipid droplet	MrgX1 antagonist	MrgX1 ag
COc1ccc(NC(=O)Nc2c(C)n(C)n(-c3ccccc3)c2=O)c(OC)c1	i	i	i	16	i	i
Cc1cccc(-c2cc(C(=O)Nc3ccncc3)c3ccccc3n2)c1	.	i	i	0	.	.
CCOc1cc(/C=C2/C(=O)ON=C2C)cc(Br)c1O	i	i	i	-12	i	58*
C1CCC(c2nn3c(-c4n[nH]c5c4CCC5)nnc3s2)CC1	i	i	i	.	i	i
O=C(CC(=O)c1cc(Cl)ccc1O)c1ccccc1	i	i	i	-14	-5*	i
O=C(O)c1cc(-c2ccc(-c3c(-c4ccc5c(c4)OCO5)noc3-c3ccsc3)cc2)nc2ccccc12	i	-11*	i	0	i	i
Cc1c(N=C2N=C(NC(=O)c3ccc(F)cc3)c3ccccc32)c(=O)n(-c2ccccc2)n1C	i	i	i	4	i	i
O=C(NNC(=O)C1CC2CCC1C2)c1sc2ccccc2c1Cl (configuration not stated)	6.9*	i	i	-7	i	i
COC(=O)Nc1ccc([N+](=O)[O-])cc1OC	i	i	i	7	-7.4*	i
c1ccc(C[n+]2ccc3ccccc3c2)cc1	i	-7.9*	i	.	i	i
Cc1ccc([N+](=O)[O-])cc1N(CC(=O)NC1CCCC1)S(C)(=O)=O	11*	i	i	-9	i	i
CCn1ccnc1CN(C)C(=O)c1cc(COc2ccccc2SC)on1	i	-7.6*	i	-7	i	i
CSc1ccccc1OCc1cc(C(=O)N2CCc3sccc3C2)no1	i	-7.8*	i	0	i	i
COc1ccc(/C=N/NC(=O)c2cc3c(ccc4ccccc43)o2)c(OC)c1	.	-8*	i	-2	.	.
CCCCN1C2=C(C(=O)CC(C)(C)C2)C(c2ccccc2)C2=C1c1ccccc1C2=O (configuration not stated)	i	i	i	-7	i	i
CCN1/C(=C/c2sc(-c3ccccc3C)c[n+]2C)Sc2ccccc21	.	-7.4*	i	-200	.	.
O=[N+]([O-])c1ccc(Cl)c2c1C1C=CCC1C(c1ccccn1)N2 (configuration not stated)	i	i	i	-20	-5.6*	i
COc1ccc(Nc2nc(-c3ccccc3F)nc3ccccc23)cc1OC	i	-7.2*	i	8	i	i
Cc1cc(C(=O)NNC(=O)c2sccc2C)c(C)o1	i	i	i	.	i	i
Cc1noc(NS(=O)(=O)c2ccc(NC(=O)c3cc(-c4ccccc4Cl)nc4ccccc34)cc2)c1C	i	i	i	-4	i	39*
CCOC(=O)c1nn(-c2ccc(OCC)cc2)c2nc(-c3ccco3)c(C#N)c(=O)n12	i	i	i	4	i	i
Cc1ccnc(N/C=C(\C#N)c2nc(-c3cccc(Br)c3)cs2)c1	i	i	i	1	i	36*
O=C(CNC1CCCCCC1)Nc1ccc(N2CCCC2)cc1	i	i	i	.	i	i
Cc1ccccc1C(=O)NNc1ccc([N+](=O)[O-])cc1	i	i	i	13	-6.8*	i
COCC(=O)O[C@]1(CCN(C)CCCc2nc3ccccc3[nH]2)CCc2cc(F)ccc2[C@@H]1C(C)C	i	i	i	10	i	i
SMILES	MrgX1 PAM	RGS4 pot	RGS4 inh	Lipid droplet	MrgX1 antagonist	MrgX1 ag
CCCC1=Nc2cc(C(=O)N3CCCC3)ccc2Sc2ccc(C)cc21	i	i	i	-24	i	i
Nc1cc(-c2ccccc2)nn1Cc1ccccc1	i	i	i	0	i	i
COc1ccc(C(=O)COC(=O)c2ccc(OC)c(OC)c2)cc1OC	i	i	i	-1	i	i
O=C(Nc1cc(Sc2ccccn2)cc([N+](=O)[O-])c1)c1ccc(Cl)cc1	i	-8*	i	.	-6.1*	i
Cc1cc(-c2ccc(C(C)C)c(S(=O)(=O)N3CCOc4ccccc43)c2)on1	i	i	i	-7	i	i
O=C(c1ccccc1Cl)N1CCNCC1	i	i	i	-2	i	i
